According to ChEMBL document CHEMBL3739271, “Synthesis and evaluation of a series of resveratrol analogues as potent anti-cancer agents that target tubulin” (2015):
Activity calls are given as the source filed them.

Columns and labels:
[1] = tested on: CCRF-CEM; experiment: Cytotoxicity against human CCRF-CEM cells by SRB assay; assay type: functional
Method in brief: (§1)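 NCI 60 human tumor cell line panel, sulforhodamine B (SRB) protein-stain read-out. Compounds were first screened at a single dose of 10^-5 M, and selected compounds were then tested in a five-dose format. GI50 is the drug concentration giving a 50% reduction in net protein increase relative to control cells.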

[2] = Cytotoxicity against human HL-60(TB) cells by SRB assay; assay type: functional
Method in brief: (§2)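 NCI 60-cell-line panel using sulforhodamine B protein stain. Initial single-dose screen at 10^-5 M, then five-dose testing. GI50 is the drug concentration giving a 50% reduction in net protein increase relative to control cells.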

[3] = tested on: K562; experiment: Cytotoxicity against human K562 cells by SRB assay; assay type: functional; method in brief: as §1
[4] = Cytotoxicity against human MOLT4 cells by SRB assay; assay type: functional; settings: MOLT-4; method in brief: as §1
[5] = Cytotoxicity against human RPMI8226 cells by SRB assay; assay type: functional; settings: RPMI-8226; method in brief: as §1
[6] = tested on: SR; experiment: Cytotoxicity against human SR cells by SRB assay; assay type: functional; method in brief: as §1
[7] = tested on: A549; experiment: Cytotoxicity against human A549 cells by SRB assay; assay type: functional; method in brief: as §1
[8] = Cytotoxicity against human HOP62 cells by SRB assay; assay type: functional; settings: HOP-62; method in brief: as §1
[9] = Cytotoxicity against human HOP92 cells by SRB assay; assay type: functional; settings: HOP-92; method in brief: as §1
[10] = tested on: NCI-H23; experiment: Cytotoxicity against human NCI-H23 cells by SRB assay; assay type: functional; method in brief: as §1
[11] = tested on: NCI-H522; experiment: Cytotoxicity against human NCI-H522 cells by SRB assay; assay type: functional; method in brief: as §1
[12] = Cytotoxicity against human COLO205 cells by SRB assay; assay type: functional; settings: COLO 205; method in brief: as §1
[13] = Cytotoxicity against human HCC2998 cells by SRB assay; assay type: functional; settings: HCC 2998; method in brief: as §1
[14] = Cytotoxicity against human HCT116 cells by SRB assay; assay type: functional; settings: HCT-116; method in brief: as §1
[15] = Cytotoxicity against human HCT15 cells by SRB assay; assay type: functional; settings: HCT-15; method in brief: as §1
[16] = tested on: HT-29; experiment: Cytotoxicity against human HT-29 cells by SRB assay; assay type: functional; method in brief: as §1
[17] = tested on: KM12; experiment: Cytotoxicity against human KM12 cells by SRB assay; assay type: functional; method in brief: as §1
[18] = Cytotoxicity against human SW620 cells by SRB assay; assay type: functional; settings: SW-620; method in brief: as §1
[19] = Cytotoxicity against human SF268 cells by SRB assay; assay type: functional; settings: SF-268; method in brief: as §1
[20] = Cytotoxicity against human SF295 cells by SRB assay; assay type: functional; settings: SF-295; method in brief: as §1
[21] = Cytotoxicity against human SF539 cells by SRB assay; assay type: functional; settings: SF-539; method in brief: as §1
[22] = Cytotoxicity against human SNB19 cells by SRB assay; assay type: functional; settings: SNB-19; method in brief: as §1
[23] = Cytotoxicity against human SNB75 cells by SRB assay; assay type: functional; settings: SNB-75; method in brief: as §1
[24] = tested on: U-251; experiment: Cytotoxicity against human U251 cells by SRB assay; assay type: functional; method in brief: as §1
[25] = Cytotoxicity against human LOXIMVI cells by SRB assay; assay type: functional; settings: LOX IMVI; method in brief: as §2
[26] = tested on: M14; experiment: Cytotoxicity against human M14 cells by SRB assay; assay type: functional; method in brief: as §1
[27] = tested on: MDA-MB-435; experiment: Cytotoxicity against human MDA-MB-435 cells by SRB assay; assay type: functional; method in brief: as §1
[28] = tested on: SK-MEL-28; experiment: Cytotoxicity against human SK-MEL-28 cells by SRB assay; assay type: functional; method in brief: as §1
[29] = tested on: SK-MEL-5; experiment: Cytotoxicity against human SK-MEL-5 cells by SRB assay; assay type: functional; method in brief: as §1
[30] = Cytotoxicity against human IGROV1 cells by SRB assay; assay type: functional; settings: IGROV-1; method in brief: as §2
[31] = Cytotoxicity against human OVCAR3 cells by SRB assay; assay type: functional; settings: OVCAR-3; method in brief: as §1
[32] = Cytotoxicity against human OVCAR4 cells by SRB assay; assay type: functional; settings: OVCAR-4; method in brief: as §1
[33] = tested on: NCI/ADR-RES; experiment: Cytotoxicity against human NCI/ADR-RES cells by SRB assay; assay type: functional; method in brief: as §1
[34] = Cytotoxicity against human SKOV3 cells by SRB assay; assay type: functional; settings: SK-OV-3; method in brief: as §1
[35] = tested on: 786-0; experiment: Cytotoxicity against human 786-0 cells by SRB assay; assay type: functional; method in brief: as §1
[36] = tested on: A498; experiment: Cytotoxicity against human A498 cells by SRB assay; assay type: functional; method in brief: as §1
[37] = tested on: ACHN; experiment: Cytotoxicity against human ACHN cells by SRB assay; assay type: functional; method in brief: as §1
[38] = tested on: CAKI-1; experiment: Cytotoxicity against human CAKI-1 cells by SRB assay; assay type: functional; method in brief: as §1
[39] = Cytotoxicity against human UO31 cells by SRB assay; assay type: functional; settings: UO-31; method in brief: as §1
[40] = tested on: MCF7; experiment: Cytotoxicity against human MCF7 cells by SRB assay; assay type: functional; method in brief: as §1
[41] = tested on: MDA-MB-231; experiment: Cytotoxicity against human MDA-MB-231 cells by SRB assay; assay type: functional; method in brief: as §1
[42] = Cytotoxicity against human Hs578T cells by SRB assay; assay type: functional; settings: Hs-578T; method in brief: as §1
[43] = tested on: MDA-MB-468; experiment: Cytotoxicity against human MDA-MB-468 cells by SRB assay; assay type: functional; method in brief: as §1
[44] = tested on: MV4-11; experiment: Anti-leukemia activity against human MV4-11 cells after 48 hrs by Annexin-V staining; assay type: functional; settings: MV4-11, 48 h, read-out: LD50 (the source's name)
Method in brief: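 MV4-11 AML cells exposed to increasing compound concentrations for 24 and 48 h. Viability measured by Annexin V/7-AAD staining and expressed as percent Annexin V-/7-AAD- cells relative to control. N = 5, error bars SD. LD50 values derived from these curves.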

[45] = Cytotoxicity against human UACC62 cells by SRB assay; assay type: functional; settings: UACC-62; method in brief: as §1
[46] = tested on: SK-MEL-2; experiment: Cytotoxicity against human SK-MEL-2 cells by SRB assay; assay type: functional; method in brief: as §1
[47] = tested on: MV4-11; experiment: Inhibition of alpha-tubulin polymerization in human MV4-11 cells at 25 to 100 nM after 2 hrs by Western blotting; assay type: cell-based
Method in brief: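 MV4-11 cells treated for 2 hours at 25, 50 and 100 nM. Microtubule polymerization then assessed by immunoblot.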

COc1ccc(/C=C(/C#N)c2ccc(OC)c(OC)c2)cc1O
170 nM: GI50 [13]
250 nM: GI50 [7]
10 nM: GI50 [11]
409 nM: CC50 [44]
< 10 nM: GI50 [27]
70 nM: GI50 [4] | GI50 [25] | GI50 [30]
1070 nM: GI50 [32]
1260 nM: GI50 [12]
40 nM: GI50 [1] | GI50 [17] | GI50 [18] | GI50 [22] | GI50 [43]
860 nM: GI50 [9]
80 nM: GI50 [10] | GI50 [19]
20 nM: GI50 [21] | GI50 [23] | GI50 [26] | GI50 [31] | GI50 [33] | GI50 [36]
1270 nM: GI50 [28]
580 nM: GI50 [20]
420 nM: GI50 [38]
30 nM: GI50 [2] | GI50 [3] | GI50 [6] | GI50 [8] | GI50 [14] | GI50 [15] | GI50 [40] | GI50 [42]
50 nM: GI50 [5] | GI50 [24] | GI50 [29] | GI50 [34] | GI50 [41]
240 nM: GI50 [35]
620 nM: GI50 [16]
90 nM: GI50 [37] | GI50 [39]

COc1ccc(/C=C(\C#N)c2ccc(OC)c(OC)c2)cc1O
60 nM: GI50 [19] | GI50 [25] | GI50 [30] | GI50 [39]
20 nM: GI50 [3] | GI50 [6] | GI50 [17] | GI50 [21] | GI50 [23] | GI50 [45] | GI50 [31] | GI50 [33] | GI50 [36]
570 nM: GI50 [16]
210 nM: GI50 [7]
1240 nM: GI50 [12]
70 nM: GI50 [10]
353 nM: CC50 [44]
80 nM: GI50 [37]
< 10 nM: GI50 [11] | GI50 [27]
1690 nM: GI50 [9]
100 nM: GI50 [20]
30 nM: GI50 [1] | GI50 [2] | GI50 [8] | GI50 [26] | GI50 [40] | GI50 [42]
1560 nM: GI50 [32]
50 nM: GI50 [4] | GI50 [22] | GI50 [34]
1810 nM: GI50 [13]
1110 nM: GI50 [28]
40 nM: GI50 [5] | GI50 [14] | GI50 [15] | GI50 [18] | GI50 [24] | GI50 [29] | GI50 [41] | GI50 [43]
360 nM: GI50 [35]

COc1ccc(/C=C(\C#N)c2cc(OC)c(OC)c(OC)c2)cc1O
3180 nM: GI50 [16]
30 nM: GI50 [38]
10 nM: GI50 [24] | GI50 [34]
20 nM: GI50 [13]
2990 nM: GI50 [12]
1010 nM: GI50 [28]
50 nM: GI50 [20]
< 10 nM: GI50 [1] | GI50 [2] | GI50 [3] | GI50 [4] | GI50 [5] | GI50 [6] | GI50 [7] | GI50 [8] | GI50 [9] | GI50 [10] | GI50 [11] | GI50 [14] | GI50 [15] | GI50 [17] | GI50 [18] | GI50 [19] | GI50 [21] | GI50 [22] | GI50 [23] | GI50 [25] | GI50 [26] | GI50 [27] | GI50 [46] | GI50 [29] | GI50 [45] | GI50 [30] | GI50 [31] | GI50 [32] | GI50 [33] | GI50 [35] | GI50 [36] | GI50 [37] | GI50 [39] | GI50 [40] | GI50 [41] | GI50 [42] | GI50 [43]
active: inhibition [47]
38.6 nM: CC50 [44]

COc1ccc(/C=C(/C#N)c2cc(OC)c(OC)c(OC)c2)cc1O
< 10 nM: GI50 [1] | GI50 [2] | GI50 [3] | GI50 [4] | GI50 [5] | GI50 [6] | GI50 [7] | GI50 [9] | GI50 [10] | GI50 [11] | GI50 [13] | GI50 [14] | GI50 [15] | GI50 [17] | GI50 [18] | GI50 [19] | GI50 [21] | GI50 [22] | GI50 [23] | GI50 [24] | GI50 [25] | GI50 [26] | GI50 [27] | GI50 [46] | GI50 [28] | GI50 [29] | GI50 [45] | GI50 [30] | GI50 [31] | GI50 [32] | GI50 [33] | GI50 [34] | GI50 [36] | GI50 [37] | GI50 [38] | GI50 [39] | GI50 [40] | GI50 [41] | GI50 [42] | GI50 [43]
300 nM: GI50 [12]
320 nM: GI50 [16]
20 nM: GI50 [35]
10 nM: GI50 [20]
active: inhibition [47]
2.5 nM: CC50 [44]
